Results gathered from unrelated publications.
Compare with care: the assays were run in different laboratories.
Read-out: metabolic stability

| SMILES | species | sample | concentration | pH | measurement | value |
| --- | --- | --- | --- | --- | --- | --- |
| C[C@]1(O)CCCN(c2nc(Nc3ccc(S(=O)(=O)N[C@H]4CC[C@H](CN5CCN(c6ccc(C7CCC(=O)NC7=O)cc6F)CC5)CC4)cc3F)ncc2C(F)(F)F)C1 (stereo partly shown) | rat | liver microsomes | 1 µM | – | scaled CLint | < 21 mL/min/kg |
| CN1CCN(c2ccc(-c3ccc4nncc(Nc5ccc(OC(F)(F)F)cc5)c4c3)cc2)CC1 | rat | hepatocytes | – | – | hepatocyte CLint | 14 µL/min/10⁶ cells |
| Cc1cc(S(=O)(=O)N[C@H]2CC[C@H](CN3CCN(c4cccc(NC5CCC(=O)NC5=O)c4)CC3)CC2)ccc1Nc1ncc(C(F)(F)F)c(N2CCC[C@](C)(O)C2)n1 (stereo partly shown) | rat | liver microsomes | 1 µM | – | scaled CLint | < 21 mL/min/kg |
| CCONC(=O)N1CCC[C@H](C(=O)NCc2nc(-c3ccc(C#N)cc3)cs2)C1 | male Sprague-Dawley rat | liver microsomes | 0.5 µM | – | microsomal CLint | 33 µL/min/mg |
| CNS(=O)(=O)c1ccc(Nc2ncc(C(F)(F)F)c([C@H]3CC[C@@](C)(O)CC3)n2)c(C)c1 | rat | liver microsomes | 1 µM | – | scaled CLint | < 21 mL/min/kg |
| Cc1[nH]c(C)c(S(=O)(=O)Nc2ccc(C(F)(F)F)c(Cl)c2)c1C(=O)N1CCC(F)(F)C1 | rat | liver microsomes | – | – | microsomal CLint | 87 µL/min/mg |
| N#Cc1ccc(-c2csc(CNC(=O)[C@H]3CCCN(C(=O)COC4CC4)C3)n2)cc1 | male Sprague-Dawley rat | liver microsomes | 0.5 µM | – | microsomal CLint | 100 µL/min/mg |
| Cc1cc(S(=O)(=O)NC2CC(N3CC[C@@H](OC4CN(c5cccc6c5n(C)c(=O)n6C5CCC(=O)NC5=O)C4)[C@H](F)C3)C2)ccc1Nc1ncc(C(F)(F)F)c(N2CCC[C@](C)(O)C2)n1 (stereo partly shown) | rat | liver microsomes | 1 µM | – | scaled CLint | 23 mL/min/kg |
| N#Cc1ccc(-c2csc(CNC(=O)[C@H]3CCCN(C(=O)N4CCCC4)C3)n2)cc1 | male Sprague-Dawley rat | liver microsomes | 0.5 µM | – | microsomal CLint | 223 µL/min/mg |
| Cc1cc(S(=O)(=O)N[C@H]2CC[C@H](CN3CCN(c4ccc(C5CCC(=O)NC5=O)c(Cl)c4)CC3)CC2)ccc1Nc1ncc(C(F)(F)F)c(N2CCC[C@](C)(O)C2)n1 (stereo partly shown) | rat | liver microsomes | 1 µM | – | scaled CLint | < 21 mL/min/kg |
| CC(C)(N)COCC(=O)N1CCC[C@H](C(=O)NCc2nc(-c3ccc(C(F)(F)F)cc3)cs2)C1 | male Sprague-Dawley rat | hepatocytes | 0.5 µM | – | scaled CLint | 21 mL/min/kg |
| Cc1ccc(N(c2ccc(NC(=O)CN(C)c3ccccc3N3CCCC3=O)cn2)C(C)C)cc1 | rat | hepatocytes | – | – | hepatocyte CLint | 86 µL/min/10⁶ cells |
| C[C@H]1CN(CC2CCN(c3ccc(C4CCC(=O)NC4=O)cc3F)CC2)CC[C@H]1NS(=O)(=O)c1ccc(Nc2ncc(C(F)(F)F)c(N3CCC[C@](C)(O)C3)n2)c(F)c1 (stereo partly shown) | rat | liver microsomes | 1 µM | – | scaled CLint | 45 mL/min/kg |
| Cc1ccc(N(C)c2ccc(NC(=O)CN(C)c3ccccc3N3CCCC3=O)cn2)cc1 | rat | hepatocytes | – | – | hepatocyte CLint | > 92 µL/min/10⁶ cells |
| N#Cc1ccc(C[C@H](NC(=O)c2cc3ccc(F)cc3[nH]2)C(=O)N2CCc3ccccc32)cc1 | rat | liver microsomes | 10 µM | pH 7.4 | microsomal CLint | 6.6 µL/min/mg |
| Cc1ccc(Oc2ccc(NC(=O)CNc3ccccc3N3CCCC3=O)cc2)cc1 | rat | hepatocytes | – | – | hepatocyte CLint | 58 µL/min/10⁶ cells |
| CCOCC(=O)N1CCC[C@H](C(=O)NCc2nc(-c3ccc(C#N)nc3)cs2)C1 | male Sprague-Dawley rat | hepatocytes | 0.5 µM | – | scaled CLint | 17 mL/min/kg |
| N#Cc1ccc(C[C@@H](Nc2c(Nc3ccc(F)cc3)c(=O)c2=O)C(=O)N2CCc3ccccc32)cc1 | rat | liver microsomes | 10 µM | pH 7.4 | microsomal CLint | 46.2 µL/min/mg |
| Cc1ccc(Oc2ccc(NC(=O)CNc3ccccc3-n3cncn3)cc2)cc1 | rat | hepatocytes | – | – | hepatocyte CLint | 46 µL/min/10⁶ cells |
